Experimental data gathered from unrelated publications.
Compare with care: the assays were run in different laboratories.
CYP3A7: Cytochrome P450 3A7 (CYP3A7, Homo sapiens, UniProt P24462)

With `C=C(C)[C@@]12O[C@@]3(/C=C/C=C/C=C/CCC)O[C@@H]1[C@@H]1[C@@H]4O[C@]4(CO)[C@@H](O)[C@]4(O)C(=O)C(C)=C[C@H]4[C@@]1(O3)[C@H](C)[C@H]2OC(=O)/C=C/c1ccc(O)cc1` the IC50 was greater than 0.034 µM (MT4; cell growth or viability, ATP luminescence; 96 h).
The CC50 of `CCCCCCCCCC(=O)O[C@@]12[C@H](OC(=O)c3ccccc3)[C@@H](C)[C@]3(O)[C@@H]4C=C(C)C(=O)[C@@]4(O)[C@H](O)C(CO)=C[C@H]3[C@@H]1C2(C)C` is reported as greater than 7 µM (MT4; cell growth or viability, ATP luminescence).
`O=C(O)C(F)(F)C(F)(F)C(F)(F)C(F)(F)C(F)(F)C(F)(F)C(F)(F)F` gave an inhibition of 16.3% (CYP3A7; enzyme activity, inhibitor; 10 µM, pH 7.4).
`COC(=O)N[C@H](C(=O)NN(CC[C@@]1(Cc2ccccc2)C(=O)N([C@H]2c3ccccc3C[C@H]2O)C[C@@H]1O)Cc1ccc(-c2ccncc2)cc1)C(C)(C)C` gave a CC50 of greater than 50 µM (MT4; cell growth or viability, XTT; 5 days).
For `CC[C@H](C)[C@H]1C(=O)N2CCC[C@H]2C(=O)O[C@H](C(C)(C)C)C[C@@H](C)C[C@H](O)C(C)(C)C2=N[C@@H](CCC(=O)N[C@@H](Cc3ccc(OC)cc3)C(=O)N(C)[C@@H](C)C(=O)N1C)CS2`, the compound remaining was 100% (metabolic stability; female CD-1 mouse, liver microsomes; 1 µM, 0 h, pH 7.4).
With `Cc1ncc2n1-c1ccc(Cl)cc1C(c1ccccc1F)=NC2` the compound remaining was less than 7% (metabolic stability; male CD-1 mouse, liver microsomes; 1 µM, 30 min).
`CCCC/C=C/C=C/CC(=O)O[C@@]12[C@H](OC(=O)c3ccccc3)[C@@H](C)[C@@]3(O)[C@@H](C=C(CO)C[C@]4(O)C(=O)C(C)=C[C@@H]34)[C@@H]1C2(C)C` has a CC50 of greater than 7 µM (MT4; cell growth or viability, ATP luminescence).
`Cc1ncc2n1-c1ccc(Cl)cc1C(c1ccccc1F)=NC2` has a compound remaining of 0.3% (metabolic stability; CD-1 mouse, hepatocytes; 1 µM, 4 h).
The IC50 of `C=C(C)[C@@]1(O)[C@H](OC(=O)/C=C/C=C/CCCCC)[C@@H]2[C@@H]3O[C@]3(CO)[C@@H](O)[C@]3(O)C(=O)C(C)=C[C@H]3[C@@]2(O)[C@H](C)[C@H]1OC(=O)/C=C/c1ccccc1` is reported as greater than 0.034 µM (MT4; cell growth or viability, ATP luminescence; 96 h).
With `COC(=O)N[C@H](C(=O)NN(CC[C@@]1(Cc2ccccc2)C(=O)N([C@H]2c3ccccc3C[C@H]2O)C[C@@H]1O)Cc1ccc(-c2cccnc2)cc1)C(C)(C)C` the CC50 was greater than 50 µM (MT4; cell growth or viability, XTT; 5 days).
The IC50 of `C=C(C)[C@@]12O[C@@]3(/C=C/C=C/CCCCC)O[C@@H]1[C@@H]1[C@@H]4O[C@]4(CO)[C@@H](O)[C@]4(O)C(=O)C(C)=C[C@H]4[C@@]1(O3)[C@H](C)[C@H]2OC(=O)/C=C/c1ccc(O)c(OC)c1` is reported as greater than 0.034 µM (MT4; cell growth or viability, ATP luminescence; 96 h).
The inhibition of `O=S(=O)(O)C(F)(F)C(F)(F)C(F)(F)C(F)(F)C(F)(F)C(F)(F)F` is reported as 48.8% (CYP3A7; enzyme activity, inhibitor; 100 µM, pH 7.4).
With `N=c1c2c(-c3ccccc3)c(-c3ccccc3)n(Cc3ccccc3)c2ncn1[C@H]1CC[C@H](O)CC1` the compound remaining was 103% (metabolic stability; CD-1 mouse, hepatocytes; 1 µM, 4 h).
For `C=C(C)[C@]1(O)C[C@@H](C)[C@@]2(O)[C@@H]([C@H]3O[C@@]4([C@H](O)[C@]3(O)COC(=O)c3ccccc3)[C@@H](OC(=O)/C=C/C=C/C=C/CCC)[C@@H](C)C[C@@H]24)[C@H]1O`, the IC50 was greater than 0.034 µM (MT4; cell growth or viability, ATP luminescence; 96 h).
